Source: ChEMBL document CHEMBL3774372, “Design, physico-chemical properties and biological evaluation of some new N-[(phenoxy)alkyl]- and N-{2-[2-(phenoxy)ethoxy]ethyl}aminoalkanols as anticonvulsant agents” (Bioorg Med Chem, 2016)
Activity calls are given as the source filed them.

Experiments:
Rattus norvegicus [1] = test: Anticonvulsant activity in rat assessed as protection against maximal electric shock-induced seizures at 30 mg/kg, po measured after 0.5 hrs; type: functional, organism-based
Outline: (§1)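 Rats dosed ip or orally as 0.5% methylcellulose suspension; maximal electroshock at listed time. Protection = abolition of hindlimb tonic extension; 4 rats per group, scored protected/tested.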

Rattus norvegicus [2] = test: Anticonvulsant activity in rat assessed as protection against maximal electric shock-induced seizures at 30 mg/kg, po measured after 4 hrs; type: functional, organism-based; outline: as §1
Rattus norvegicus [3] = test: Neurotoxicity in rat at 30 mg/kg, po after 2 hrs by rotarod test; type: toxicity, organism-based; conditions: in vivo
Rattus norvegicus [4] = test: Neurotoxicity in rat at 30 mg/kg, po after 1 hr by rotarod test; type: toxicity, organism-based; conditions: in vivo
Mus musculus [5] = test: Anticonvulsant activity in mouse assessed as protection against maximal electric shock-induced seizures at 100 mg/kg, ip measured after 4 hrs; type: functional, organism-based
Outline: (§2)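 Mice dosed ip with suspension in 0.5% methylcellulose; maximal electroshock applied at the listed time after dosing. Protection = abolition of hindlimb tonic extension component of seizure; reported as animals protected/animals tested.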

Mus musculus [6] = test: Neurotoxicity in mouse at 30 mg/kg, ip after 1 hr by rotarod test; type: toxicity, organism-based; conditions: in vivo
Mus musculus [7] = test: Neurotoxicity in mouse at 100 mg/kg, ip after 1 hr by rotarod test; type: toxicity, organism-based; conditions: in vivo
Outline: (§3)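 Mice were dosed ip with compound suspended in 0.5% methylcellulose. Rotarod: a 1 in. knurled rod turning at 6 rpm. Neurotoxicity was scored as failure to stay on the rod for at least 1 min in each of three trials. Results are given as the number of animals affected out of the number tested.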

Mus musculus [8] = test: Neurotoxicity in mouse at 100 mg/kg, ip after 4 hrs by rotarod test; type: toxicity, organism-based; conditions: in vivo; outline: as §3
Mus musculus [9] = test: Neurotoxicity in mouse at 30 mg/kg, ip after 4 hrs by rotarod test; type: toxicity, organism-based; conditions: in vivo; outline: as §3
Rattus norvegicus [10] = test: Anticonvulsant activity in rat assessed as protection against maximal electric shock-induced seizures at 30 mg/kg, po measured after 2 hrs; type: functional, organism-based; outline: as §1
Mus musculus [11] = test: Anticonvulsant activity in mouse assessed as protection against maximal electric shock-induced seizures at 100 mg/kg, ip measured after […]; type: functional, organism-based
Rattus norvegicus [12] = test: Neurotoxicity in rat at 30 mg/kg, po after 0.5 hrs by rotarod test; type: toxicity, organism-based; conditions: in vivo
Rattus norvegicus [13] = test: Anticonvulsant activity in rat assessed as protection against maximal electric shock-induced seizures at 30 mg/kg, ip measured after 4 hrs; type: functional, organism-based; outline: as §1
Mus musculus [14] = test: Anticonvulsant activity in mouse assessed as protection against 6 Hz psychomotor seizure at 100 mg/kg, ip after 4 hrs; type: functional, organism-based
Outline: (§4)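 Suspension in 0.5% methylcellulose given ip to mice; corneal stimulation with 0.2 ms monopolar rectangular pulses at 6 Hz for 3 s from a constant current device, mice restrained then released to observation cage. Protected if normal exploratory behaviour resumed within 10 s of stimulation. Scored as protected/tested, 4 mice per group.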

Rattus norvegicus [15] = test: Neurotoxicity in rat at 30 mg/kg, ip after 0.5 hrs by rotarod test; type: toxicity, organism-based; conditions: in vivo
Mus musculus [16] = test: Anticonvulsant activity in mouse assessed as protection against maximal electric shock-induced seizures at 100 mg/kg, ip measured after 0.5 hrs; type: functional, organism-based; outline: as §2
Rattus norvegicus [17] = test: Anticonvulsant activity in rat assessed as protection against maximal electric shock-induced seizures at 30 mg/kg, ip measured after 1 hr; type: functional, organism-based; outline: as §1
Rattus norvegicus [18] = test: Anticonvulsant activity in rat assessed as protection against maximal electric shock-induced seizures at 30 mg/kg, po measured after 1 hr; type: functional, organism-based; outline: as §1
Mus musculus [19] = test: Anticonvulsant activity in mouse assessed as protection against 6 Hz psychomotor seizure at 100 mg/kg, ip after 2 hrs; type: functional, organism-based; outline: as §4
Rattus norvegicus [20] = test: Anticonvulsant activity in rat assessed as protection against maximal electric shock-induced seizures at 30 mg/kg, po measured after […]; type: functional, organism-based
Mus musculus [21] = test: Anticonvulsant activity in mouse assessed as protection against maximal electric shock-induced seizures at 100 mg/kg, ip measured after 1 hr; type: functional, organism-based; outline: as §2
Rattus norvegicus [22] = test: Neurotoxicity in rat at 30 mg/kg, po after […] by rotarod test; type: toxicity, organism-based; conditions: in vivo
Mus musculus [23] = test: Anticonvulsant activity in mouse assessed as protection against maximal electric shock-induced seizures at 30 mg/kg, ip measured after 4 hrs; type: functional, organism-based; outline: as §2
Rattus norvegicus [24] = test: Neurotoxicity in rat at 30 mg/kg, ip after 4 hrs by rotarod test; type: toxicity, organism-based; conditions: in vivo
Rattus norvegicus [25] = test: Neurotoxicity in rat at 30 mg/kg, ip after 2 hrs by rotarod test; type: toxicity, organism-based; conditions: in vivo
Rattus norvegicus [26] = test: Neurotoxicity in rat at 30 mg/kg, ip after […] by rotarod test; type: toxicity, organism-based; conditions: in vivo
Rattus norvegicus [27] = test: Neurotoxicity in rat at 30 mg/kg, po after 4 hrs by rotarod test; type: toxicity, organism-based; conditions: in vivo
Mus musculus [28] = test: Neurotoxicity in mouse at 30 mg/kg, ip after 0.5 hrs by rotarod test; type: toxicity, organism-based; conditions: in vivo; outline: as §3
Mus musculus [29] = test: Anticonvulsant activity in mouse assessed as protection against maximal electric shock-induced seizures at 30 mg/kg, ip measured after 1 hr; type: functional, organism-based; outline: as §2
Mus musculus [30] = test: Neurotoxicity in mouse at 30 mg/kg, ip after […] by rotarod test; type: toxicity, organism-based; conditions: in vivo
Mus musculus [31] = test: Neurotoxicity in mouse at 100 mg/kg, ip after 2 hrs by rotarod test; type: toxicity, organism-based; conditions: in vivo; outline: as §3
Rattus norvegicus [32] = test: Neurotoxicity in rat at 30 mg/kg, ip after 1 hr by rotarod test; type: toxicity, organism-based; conditions: in vivo

Measured: Activity

Cc1cccc(OCCCN2CCCC(O)C2)c1C (configuration not stated)
Non-toxic: Rattus norvegicus [3] | Rattus norvegicus [4] | Mus musculus [6] | Mus musculus [7] | Mus musculus [8] | Mus musculus [9] | Rattus norvegicus [12] | Rattus norvegicus [15] | Rattus norvegicus [22] | Rattus norvegicus [24] | Rattus norvegicus [25] | Rattus norvegicus [26] | Rattus norvegicus [27] | Mus musculus [28] | Mus musculus [30] | Mus musculus [31] | Rattus norvegicus [32]
active: Mus musculus [11] | Mus musculus [16] | Mus musculus [21]
inactive: Rattus norvegicus [1] | Rattus norvegicus [2] | Mus musculus [5] | Rattus norvegicus [10] | Rattus norvegicus [13] | Mus musculus [14] | Rattus norvegicus [17] | Rattus norvegicus [18] | Mus musculus [19] | Rattus norvegicus [20] | Mus musculus [23] | Mus musculus [29]
